Reference: ChEMBL document CHEMBL3045540, “Naphthalenones from a Perenniporia sp. inhabiting the larva of a phytophagous weevil, Euops chinesis” (2012)
≈ marks a conversion by molar mass, not a printed value. Calls of active or inactive are those of the source. No cut-off for these calls is given here.

Experiments:
Fusarium oxysporum [1] = assay: Antifungal activity against Fusarium oxysporum CGMCC 3.2830 after 48 hr by Alamar blue assay; type: functional; settings: CGMCC 3.2830, 48 h
In short: (§1)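 NCCLS-based broth microdilution, run in triplicate. Fungi were kept on PDA, and the inoculum was grown in broth at 28 °C for 48 h, then set to a final 10^4 hyphae/mL in PDB. Samples were serially diluted from a 10 mg/mL DMSO stock, with 10% Alamar blue as indicator, and incubated at 28 °C for 48 h. Fluorescence was read at 544/590 nm. MIC was the lowest concentration giving complete growth inhibition.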

Verticillium albo-atrum [2] = assay: Antifungal activity against Verticillium albo-atrum CGMCC 3.4306 after 48 hr by Alamar blue assay; type: functional; settings: CGMCC 3.4306, 48 h; in short: as §1
Fusarium verticillioides [3] = assay: Antifungal activity against Fusarium verticillioides CGMCC 3.2835 after 48 hr by Alamar blue assay; type: functional; settings: CGMCC 3.2835, 48 h; in short: as §1
Fusarium graminearum [4] = assay: Antifungal activity against Fusarium graminearum CGMCC 3.2873 after 48 hr by Alamar blue assay; type: functional; settings: CGMCC 3.2873, 48 h; in short: as §1
Alternaria longipes [5] = assay: Antifungal activity against Alternaria longipes CGMCC 3.2875 after 48 hr by Alamar blue assay; type: functional; settings: CGMCC 3.2875, 48 h
In short: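 Run in triplicate per NCCLS recommendations. The strain was grown on PDA, and inoculum came from broth cultures (28 °C, 48 h), with a final suspension of 10^4 hyphae/mL in PDB. Samples were serially diluted from a 10 mg/mL DMSO stock, with 10% Alamar blue as indicator. After 28 °C for 48 h, fluorescence was read at Ex/Em 544/590 nm. MIC is the lowest concentration giving complete growth inhibition, taken from inhibition-versus-concentration plots.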

Alternaria longipes [6] = assay: Antifungal activity against Alternaria longipes CGMCC 3.2875 at 20 ug/ml after 48 hr by Alamar blue assay; type: functional, organism-based
Fusarium verticillioides [7] = assay: Antifungal activity against Fusarium verticillioides CGMCC 3.2835 at 20 ug/ml after 48 hr by Alamar blue assay; type: functional, organism-based
Verticillium albo-atrum [8] = assay: Antifungal activity against Verticillium albo-atrum CGMCC 3.4306 at 20 ug/ml after 48 hr by Alamar blue assay; type: functional, organism-based
Fusarium oxysporum [9] = assay: Antifungal activity against Fusarium oxysporum CGMCC 3.2830 at 20 ug/ml after 48 hr by Alamar blue assay; type: functional, organism-based
Fusarium graminearum [10] = assay: Antifungal activity against Fusarium graminearum CGMCC 3.2873 at 20 ug/ml after 48 hr by Alamar blue assay; type: functional, organism-based

Row | Compound | MIC (Fusarium oxysporum [1]) | MIC (Verticillium albo-atrum [2]) | MIC (Fusarium verticillioides [3]) | MIC (Fusarium graminearum [4]) | MIC (Alternaria longipes [5]) | Activity (Alternaria longipes [6]) | Activity (Fusarium verticillioides [7]) | Activity (Verticillium albo-atrum [8]) | Activity (Fusarium oxysporum [9]) | Activity (Fusarium graminearum [10])
1 | CCc1c(OC)cc2c(c1O)C(=O)C=C(OC)[C@@]21C[C@@H](O)C(=O)O1 [PERENNIPORIDE A] | 10 µg/mL (≈ 29.9 µM) | 20 µg/mL (≈ 59.8 µM) | 20 µg/mL (≈ 59.8 µM) | 20 µg/mL (≈ 59.8 µM) | 10 µg/mL (≈ 29.9 µM) | – | – | – | – | –
2 | COC(=O)Nc1nc2ccccc2[nH]1 [CARBENDAZIM] | 0.63 µg/mL (≈ 3.3 µM) | 0.63 µg/mL (≈ 3.3 µM) | 0.63 µg/mL (≈ 3.3 µM) | 2.5 µg/mL (≈ 13.1 µM) | – | inactive | – | – | – | –
3 | CCc1c(OC)cc2c(c1O)C(=O)C=C(OC)[C@@]2(O)C[C@@H](O)C(=O)OC | – | – | – | – | – | inactive | inactive | inactive | inactive | inactive
4 | CCc1c(OC)cc2c(c1O)C(=O)C[C@@]1(OC)O[C@@H](C(=O)OC)C[C@@]21O | – | – | – | – | – | inactive | inactive | inactive | inactive | inactive
5 | CCc1c(OC)cc2c(c1O)C(=O)C[C@]1(OC)OC(=O)[C@H](O)C[C@@]21O | – | – | – | – | – | inactive | inactive | inactive | inactive | inactive
